TRPC4 potent – positive allosteric modulators of TRPC4, primary screen, cell-based, mouse TRPC4beta, HEK293 mu-opioid, Fluo-4 calcium; Short transient receptor potential channel 4 (Mus musculus), Q9QUQ5; DAMGO EC20, Fluo-4 Ca2+ flux; active compounds read high; B-score at 10 µM; actives 0.42% (n = 310,000); AID 2227, 2009;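 active means B-score of calcium response area above 5 SD of library B-scores, with initial fluorescence ratio within 5 SD of library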;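 further: B-score of integrated fluorescence ratio over time as area under calcium response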
TRPC6 act – mouse TRPC6 channel activators, primary screen, cell-based, HEK293, membrane potential dye | actives 0.13% (n = 310,000) | Short transient receptor potential channel 6 (Mus musculus), Q61143 | B-score at 10 µM | HEK293-TRPC6 membrane potential dye fluorescence; active compounds read high | AID 2550, 2010;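 active means B-score of the integrated fluorescence ratio above library mean plus 3 SD, and starting fluorescence ratio within library mean plus 5 SD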;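 further: higher score means more depolarization so channel activation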
TRPC4 inh – inhibitors of mouse TRPC4 channel, primary screen, Fluo4 calcium, HEK293 TRPC4beta/mu-opioid cells | Short transient receptor potential channel 4 (Mus musculus), Q9QUQ5 | DAMGO-evoked Fluo4 calcium flux; active compounds read low | B-score at 10 µM | actives 0.39% (n = 300,000);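 active means B-score over 3 SD under the library average, no early fluorescence shift, positive overall ratio signal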
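Assay system: Stable TRPC4beta/mu-opioid receptor HEK293 cells | Reagent: DAMGO in two steps, submaximal then maximal | Compound dosing: Single concentration per test compound | Signal: Fluo4 Ca2+ flux fluorescence | Evaluation: Per-well B score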
TRPC4 agonist – activators of mouse TRPC4 channel, primary screen, Fluo4 calcium, HEK293 TRPC4beta/mu-opioid cells; Short transient receptor potential channel 4 (Mus musculus), Q9QUQ5; B-score at 10 µM; Fluo4 calcium fluorescence; active compounds read high; AID 2237, 2010; actives 0.49% (n = 310,000);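 active means B-score above 5 SD of library B-scores, and initial fluorescence ratio not above library mean plus 5 SD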;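 further: positive B-score marks a calcium rise read as TRPC4 activation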
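System – HEK293 cells stably co-expressing mouse TRPC4beta and mu-opioid receptor · Signal – Fluo4 calcium-sensitive dye fluorescence, kinetic, 1 Hz baseline · Benchmarks – buffer (low) and maximal DAMGO (high) · Read-out – B score of integrated fluorescence ratio per well · Incubation – dye loading 45 min room temperature, 110 s kinetic read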
TRPC6 inh – mouse TRPC6 channel inhibitors, primary screen, cell-based, HEK293, membrane potential dye. ACh-evoked depolarization; active compounds read low. actives 1.1% (n = 310,000). Short transient receptor potential channel 6 (Mus musculus), Q61143. B-score at 10 µM;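 active means B-score under library mean minus 3 SD, initial fluorescence not abnormally high, positive integrated signal ratio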;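 further: B-score derived from integrated fluorescence ratio over the kinetic read; more negative B-score means stronger inhibition of depolarization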
Starred values were filed as active, the others as inactive; i = inactive; . = not tested or not shown. In the library only some 2.3% were active in any assay of this set; here they are far more common.

SMILES	TRPC4 potent	TRPC6 act	TRPC4 inh	TRPC4 agonist	TRPC6 inh
Cc1cc(C)nc(NC(N)=NC2CCCCC2)n1	i	i	-9*	i	i
CCOc1ccc(C(CC(=O)O)NC(=O)COc2ccc3ccccc3c2)cc1OC (centres undefined)	i	i	i	i	i
CC(NC(=O)c1ccco1)C(c1cccs1)N1CCN(c2ccc(F)cc2)CC1 (centres undefined)	i	i	i	i	i
COc1cc(CNCCc2ccc(F)cc2)ccc1OCc1ccc(Cl)nc1	i	i	-6*	i	i
Cc1cc(N/N=C/c2ccc(O)cc2)c2cccc(C)c2n1	i	i	i	i	i
CCn1c2ccccc2c2nnc(NN)nc21	15*	i	i	45*	i
COc1ccccc1CN=C1Nc2ccccc2CS1	i	i	i	71*	i
COc1ccc(Cl)cc1NC(=O)CCN1CCN(c2ccccc2C)CC1	i	i	i	i	i
CCOC(=O)C1CCN(CC(O)COCc2ccc(Cl)cc2)CC1 (centres undefined)	i	i	i	i	i
Clc1ccc(-c2c[n+](Cc3cccc(Cl)c3)c3n2CCC3)cc1	i	i	-6*	i	i
CCCCn1c(N)nc2ccccc21	i	i	i	i	i
O=C1c2ccc(Oc3ccc4c(c3)C(=O)N(CCCO)C4=O)cc2C(=O)N1CCCO	i	i	i	71*	i
Cn1cc(CN2CCCC(CO)(Cc3cccc(Cl)c3)C2)cn1 (centres undefined)	i	i	i	i	i
O=C(NNC(=O)c1cc2ccccc2oc1=O)c1ccccc1[N+](=O)[O-]	i	i	i	i	i
CN(Cc1nc(-c2ccc3c(c2)OCO3)no1)CC1(N2CCOCC2)CCCCC1	35*	i	i	i	i
NC(=S)Nc1cc2ccccc2c2ccccc12	14*	i	i	i	i
CN(CCC(=O)Nc1ccc2c(c1)OCO2)Cc1ccccc1	i	i	i	53*	i
COc1ccc(S(=O)(=O)N2CCCCCC2)cc1C(=O)N(C)Cc1ccc(Cl)cc1Cl	26*	i	i	i	i
Cc1ccc2[nH]c3c(c2c1)CCCC3NCCO (centres undefined)	i	i	i	i	i
Cc1noc(C(F)(F)F)c1C(=O)NNC(=O)c1ccccc1	i	i	i	i	i
OCCNCc1cc(Br)ccc1OCc1ccccc1	i	i	i	i	i
COC(=O)c1[nH]c2ccccc2c1CN1CCOCC1	i	i	i	i	i
O=C(COc1ccc(-c2ccccc2)cc1)NNC(=O)Nc1ccc(F)cc1F	i	i	i	i	i
CCCN(CC(=O)Nc1ccccc1C)C(=O)c1ccc(C(=O)c2ccccc2)cc1	i	i	i	i	i
COc1cccc(CNC(=O)CCC2CCCN(Cc3cc(Cl)ccc3O)C2)c1 (centres undefined)	i	i	-7*	i	i
SMILES	TRPC4 potent	TRPC6 act	TRPC4 inh	TRPC4 agonist	TRPC6 inh
CC(=O)Nc1cccc(NC(=O)c2ccc(C(=O)Nc3cccc(NC(C)=O)c3)nc2)c1	i	i	i	73*	i
COc1ccc(C2CC(=O)c3cnc(N4CCN(Cc5ccccc5)CC4)nc3C2)cc1 (centres undefined)	19*	i	i	i	i
Cc1cccc(-n2nc(C)c3c(C(=O)O)cc(-c4cccs4)nc32)c1	i	i	-6*	i	i
C/C(=N/OCO/N=C(/C)c1ccc(F)cc1)c1ccc(F)cc1	i	i	i	i	i
CC1=[N+]([O-])C(C)(C)N(O)C1(C)C	i	i	i	i	i
COC(=O)C1C(c2ccccc2)C(C(=O)N2CCN(C)CC2)C1c1ccccc1 (centres undefined)	i	i	i	64*	i
Cc1ccc(N(C(=O)c2snc(C(N)=O)c2N)C(C(=O)NCC2CCCO2)c2ccc3ncccc3c2)cc1 (centres undefined)	i	i	i	i	i
CCOc1ccc(NS(=O)(=O)c2ccc(C(=O)NCc3ccccn3)cc2)cc1	i	i	i	44*	i
CCCn1c(N2CCN(C(=O)/C=C/C(=O)O)CC2)nc2ccccc21	i	i	i	57*	i
COC(=O)NCC(c1ccc2c(c1)OCO2)N1CCN(c2ccc(OC)cc2)CC1 (centres undefined)	i	i	i	67*	i
COCCCNC(=O)c1ccc(Cn2c(=O)c3ccccc3n(CC(=O)NCCc3ccc(OC)c(OC)c3)c2=O)cc1	i	i	i	i	i
CCc1cc(Cl)c(OC)c(C(=O)NC[C@@H]2CCCN2CC)c1O	i	i	i	70*	i
N#Cc1c(Oc2ccc3ccccc3c2)sc(C(=O)c2ccccc2)c1N	12*	i	i	i	i
COc1cc(SC)ccc1C(=O)NNC(=O)c1cc(C)oc1C	i	i	i	i	i
CN(C)CCSc1nc(-c2ccccc2)nc2c1CCC2	i	i	i	i	i
COP(=O)(OC)c1nc(-c2cccc3ccccc23)oc1N1CCCCC1	i	i	i	i	i
CC(C)CCc1noc(CN2CCN(c3ccc(Cl)cn3)CC2)n1	16*	i	i	i	i
Clc1cccc(COn2c(-c3ccc(Cl)cc3Cl)nc3ncccc32)c1	i	i	-6*	i	i
O=C(CNC(=O)N1CC(=O)Nc2ccccc21)Nc1cc(Cl)ccc1Cl	i	i	i	i	i
CCOc1cccc(C(=O)Nc2ccccc2N2CCN(C(=O)C(C)C)CC2)c1	i	i	i	i	i
CCOCCCNCc1cn(-c2ccc(F)cc2F)nc1-c1ccccc1C	i	i	i	77*	i
